Laboratory results published in ChEMBL document CHEMBL2086363, “Lipophilic Isosteres of a π-π Stacking Interaction: New Inhibitors of the Bcl-2-Bak Protein-Protein Interaction” (ACS Med Chem Lett, 2012).

Key:
[1] = biological target: Apoptosis regulator Bcl-2/Bcl-2 homologous antagonist/killer (Homo sapiens, UniProt P10415); test: Inhibition of Bcl2-BAK interaction after 1 hr by surface plasmon resonance assay; format: protein assay
Procedure, shortened: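 SPR measurement of Bcl-2–Bak binding inhibition. Each value is the average of at least two measurements, with duplicate EC50 values generated in each assay.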

Bcl-xL/BAK = Bcl-xL/BAK (Homo sapiens, UniProt Q07817); test: Inhibition of Bcl-XL-BAK interaction; format: protein assay
MCL1-BAK1 complex = MCL1-BAK1 complex (Homo sapiens, UniProt Q07820); test: Inhibition of Mcl1-BAK interaction; format: protein-complex assay
[2] = Half life in Sprague-Dawley rat at 1 mg/kg, iv and 10 mg/kg, po; format: ADME, organism-based; conditions: in vivo
[3] = Volume of distribution at steady state in Sprague-Dawley rat at 1 mg/kg, iv and 10 mg/kg, po; format: ADME, organism-based; conditions: in vivo, read-out: Vdss
[4] = Selectivity ratio of EC50 for Bcl-XL-BAK interaction to EC50 for Bcl2-BAK interaction
[5] = Clearance in Sprague-Dawley rat at 1 mg/kg, iv and 10 mg/kg, po; format: ADME, organism-based; conditions: in vivo
[6] = Oral bioavailability in Sprague-Dawley rat at 10 mg/kg; format: ADME, organism-based; conditions: in vivo

Chain of Bcl-xL/BAK (Q07817 whole entry): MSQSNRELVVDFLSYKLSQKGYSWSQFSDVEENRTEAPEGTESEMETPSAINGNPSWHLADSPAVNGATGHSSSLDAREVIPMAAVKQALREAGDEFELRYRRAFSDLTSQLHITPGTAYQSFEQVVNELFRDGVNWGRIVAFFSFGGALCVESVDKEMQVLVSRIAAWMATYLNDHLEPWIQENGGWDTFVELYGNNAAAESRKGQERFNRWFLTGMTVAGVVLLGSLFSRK
Chain of Bcl-xL/BAK (Q16611 whole entry, further chain): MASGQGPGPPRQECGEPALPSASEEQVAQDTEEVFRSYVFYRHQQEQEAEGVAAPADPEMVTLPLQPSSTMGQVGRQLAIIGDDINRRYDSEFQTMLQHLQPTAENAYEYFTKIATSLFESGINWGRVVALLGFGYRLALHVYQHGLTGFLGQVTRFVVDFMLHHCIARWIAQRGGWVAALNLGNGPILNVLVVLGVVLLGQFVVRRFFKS
Chain of MCL1-BAK1 complex (Q07820 whole entry): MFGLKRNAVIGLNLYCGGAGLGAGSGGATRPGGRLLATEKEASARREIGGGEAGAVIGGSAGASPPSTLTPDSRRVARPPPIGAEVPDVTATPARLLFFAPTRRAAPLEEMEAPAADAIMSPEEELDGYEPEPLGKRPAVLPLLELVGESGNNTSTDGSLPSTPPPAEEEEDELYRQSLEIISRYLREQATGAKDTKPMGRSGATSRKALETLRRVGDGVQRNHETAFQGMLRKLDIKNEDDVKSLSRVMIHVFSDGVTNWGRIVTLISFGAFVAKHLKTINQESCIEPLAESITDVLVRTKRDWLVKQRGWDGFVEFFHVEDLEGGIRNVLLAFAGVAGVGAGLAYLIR
Chain of MCL1-BAK1 complex (Q16611 whole entry, further chain): as the sequence (Q16611 whole entry, further chain) above
Chain of Apoptosis regulator Bcl-2/Bcl-2 homologous antagonist/killer (P10415 whole entry): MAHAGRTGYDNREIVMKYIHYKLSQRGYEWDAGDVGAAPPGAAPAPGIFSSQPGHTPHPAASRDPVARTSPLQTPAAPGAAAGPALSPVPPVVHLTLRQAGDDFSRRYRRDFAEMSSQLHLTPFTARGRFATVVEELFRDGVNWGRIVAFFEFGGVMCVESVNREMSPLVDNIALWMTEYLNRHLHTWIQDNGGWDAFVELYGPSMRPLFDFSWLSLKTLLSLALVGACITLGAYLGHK
Chain of Apoptosis regulator Bcl-2/Bcl-2 homologous antagonist/killer (Q16611 whole entry, further chain): as the sequence (Q16611 whole entry, further chain) above

IC50 (MCL1-BAK1 complex) [nM]	Structure (SMILES)	EC50 [1] [nM]	further results
–	O=C(NS(=O)(=O)CC12CC3CC(CC(F)(C3)C1)C2)c1ccc(N2CCN(Cc3ccccc3-c3ccc(Cl)cc3)CC2)cc1	480	–
–	O=C(NS(=O)(=O)CC12CC3CC(C1)CC(NC(=O)C1CC1)(C3)C2)c1ccc(N2CCN(Cc3ccccc3-c3ccc(Cl)cc3)CC2)cc1	210	–
> 50000	O=C(NS(=O)(=O)CC12CC3CCC(CC(C3)C1)C2)c1ccc(N2CCN(Cc3ccccc3-c3ccc(Cl)cc3)CC2)cc1	120	EC50 (Bcl-xL/BAK): 220 nM
–	CC(=O)NC12CC3CC(CC(CS(=O)(=O)NC(=O)c4ccc(N5CCN(Cc6ccccc6-c6ccc(Cl)cc6)CC5)cc4)(C3)C1)C2	230	–
> 50000	CC1(C)[C@@]2(C)CC[C@H](CS(=O)(=O)NC(=O)c3ccc(N4CCN(Cc5ccccc5-c5ccc(Cl)cc5)CC4)cc3)[C@]1(C)C2	560	–
> 50000	O=C(NS(=O)(=O)C12CC3CC(CC(C3)C1)C2)c1ccc(N2CCN(Cc3ccccc3-c3ccc(Cl)cc3)CC2)cc1	> 16000	–
–	O=C(NS(=O)(=O)CC12CC3CC(C1)CC(OCCN1CCOCC1)(C3)C2)c1ccc(N2CCN(Cc3ccccc3-c3ccc(Cl)cc3)CC2)cc1	310	–
–	CC12CC3CC(C1)CC(CS(=O)(=O)NC(=O)c1ccc(N4CCN(Cc5ccccc5-c5ccc(Cl)cc5)CC4)cc1)(C3)C2	1100	–
> 50000	CC1(C)C2CC[C@]1(CS(=O)(=O)NC(=O)c1ccc(N3CCN(Cc4ccccc4-c4ccc(Cl)cc4)CC3)cc1)C(=O)C2	1020	–
> 50000	CS(=O)(=O)NC(=O)c1ccc(N2CCN(Cc3ccccc3-c3ccc(Cl)cc3)CC2)cc1	8620	–
> 50000	O=C(NS(=O)(=O)NC12CC3CC(CC(C3)C1)C2)c1ccc(N2CCN(Cc3ccccc3-c3ccc(Cl)cc3)CC2)cc1	2100	–
–	O=C(NS(=O)(=O)CC12CC3CC(C1)CC(c1ccccc1)(C3)C2)c1ccc(N2CCN(Cc3ccccc3-c3ccc(Cl)cc3)CC2)cc1	1970	–
> 50000	CC1(C)C2CC[C@@]1(CS(=O)(=O)NC(=O)c1ccc(N3CCN(Cc4ccccc4-c4ccc(Cl)cc4)CC3)cc1)C(=O)C2	1470	–
> 50000	O=C(NS(=O)(=O)CCC12CC3CC(CC(C3)C1)C2)c1ccc(N2CCN(Cc3ccccc3-c3ccc(Cl)cc3)CC2)cc1	2810	–
> 50000	O=C(NS(=O)(=O)CC12CC3CC(CC(C3)C1)C2)c1ccc(N2CCN(Cc3ccccc3-c3ccc(Cl)cc3)CC2)cc1	670	half-life [2]: 1.3 h; EC50 (Bcl-xL/BAK): 2850 nM; Vd [3]: 0.7 L/kg; Ratio EC50 [4]: 4.3; clearance [5]: 6 mL/min/kg; bioavailability [6]: 66%
–	CC(C)C(=O)NC12CC3CC(CC(CS(=O)(=O)NC(=O)c4ccc(N5CCN(Cc6ccccc6-c6ccc(Cl)cc6)CC5)cc4)(C3)C1)C2	160	–
> 50000	O=C(NS(=O)(=O)CC12CC3CC(CC1C3)C2)c1ccc(N2CCN(Cc3ccccc3-c3ccc(Cl)cc3)CC2)cc1	2660	–
> 50000	CC(C)(C)S(=O)(=O)NC(=O)c1ccc(N2CCN(Cc3ccccc3-c3ccc(Cl)cc3)CC2)cc1	> 16000	–
> 50000	CC1(C)[C@]2(C)CC[C@@H](CS(=O)(=O)NC(=O)c3ccc(N4CCN(Cc5ccccc5-c5ccc(Cl)cc5)CC4)cc3)[C@@]1(C)C2	420	EC50 (Bcl-xL/BAK): 580 nM
–	CC(C)(C)C(=O)NC12CC3CC(CC(CS(=O)(=O)NC(=O)c4ccc(N5CCN(Cc6ccccc6-c6ccc(Cl)cc6)CC5)cc4)(C3)C1)C2	520	–
–	O=C(NS(=O)(=O)CC12CC3CC(CC(Br)(C3)C1)C2)c1ccc(N2CCN(Cc3ccccc3-c3ccc(Cl)cc3)CC2)cc1	670	–
–	O=C(NS(=O)(=O)CC12CC3CC(CC(O)(C3)C1)C2)c1ccc(N2CCN(Cc3ccccc3-c3ccc(Cl)cc3)CC2)cc1	300	half-life [2]: 1.3 h; Vd [3]: 1.2 L/kg; clearance [5]: 16 mL/min/kg; bioavailability [6]: > 100%
> 50000	CCS(=O)(=O)NC(=O)c1ccc(N2CCN(Cc3ccccc3-c3ccc(Cl)cc3)CC2)cc1	5310	–
